In brackets after ≈: the same amount, converted by molar mass. Numbered stars: 1 amine (or outer) side, 2 acyl side, 3 side chain; on linkers, the order of the positions; unused ones are H or OH. Bridge positions count the residues as written; N and C are the ends. Square brackets hold non-standard residues; d marks the D form. Peptide text beside a SMILES is read from it. * marks the point of attachment. Orn(4R-OH,5R-OH) = O=C([C@H](C[C@@H](O)[C@@H](O)N[*:3])N[*:1])[*:2]; hTyr(3S-OH,4S-OH) = N[C@H](C(=O)O)[C@H](O)[C@@H](O)c1ccc(O)cc1; Pro(3S-OH,4S-Me) = C[C@H]1CN[C@H](C(=O)O)[C@H]1O; X25 = CCCCCCCCCCCCC(Oc1ccc(-c2ccccc2)cc1)C(=O)*; X18 = O=C(c1ccc(C#Cc2ccc(-c3ccccc3)cc2)cc1)*; X11 = CCC(CC)COc1ccc(-c2ccc(C(=O)*)cc2)cc1; X13 = O=C(CCCCCCCCCCOc1ccc(-c2ccccc2)cc1)*; X22 = O=C(c1ccc(-c2ccc(OCC3CCCC3)cc2)cc1)*; X24 = CCCCC(Oc1ccc(-c2ccccc2)cc1)C(=O)*; X10 = CCCCc1ccc(COc2ccc(C(=O)*)cc2)cc1; X21 = CCCCOc1ccc(-c2ccc(C(=O)*)cc2)cc1; X26 = CCCCOc1ccc(Cc2ccc(C(=O)*)cc2)cc1; X28 = CCCCOc1ccc(Oc2ccc(C(=O)*)cc2)cc1; X23 = O=C(CCCCCOc1ccc(-c2ccccc2)cc1)*; X27 = CCCCCCCCCCOc1cc2ccccc2cc1C(=O)*; X12 = CCCCCCCCCCOCCOc1ccc(C(=O)*)cc1; X15 = CCCCCCOc1ccc2cc(C(=O)*)ccc2c1; X19 = CCCCCCCCOCCOc1ccc(C(=O)*)cc1; X30 = CCCCCCOc1cc2ccccc2cc1C(=O)*; Hyp = O=C(O)[C@@H]1C[C@@H](O)CN1; X29 = CCCCCOCCOc1ccc(C(=O)*)cc1
What was measured:
Candida albicans [1] = assay: Antifungal activity against Candida albicans; format: functional
Outline: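 Broth microdilution, C. albicans A26 (ATCC 62342) grown on Sabouraud dextrose agar at 35 °C; inoculum 1 × 10^5 conidia/mL in antibiotic 3 broth. Compounds dissolved at 1.0 mg/mL in methanol, 2-fold serial dilutions from 80 µg/mL, duplicate. Read after 48 h at 35 °C. MIC = lowest concentration completely inhibiting visible growth.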

Candida albicans [2] = assay: In vivo antifungal activity administered intraperitoneally against Candida albicans infections in mice.; format: functional; conditions: ip
Outline: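 Male ICR mice (18-20 g), X-irradiated with 400 r 24 h before iv tail-vein infection with 2 × 10^6 C. albicans A26 cells in saline. Compounds suspended in β-cyclodextrin, given parenterally at 0, 4, 24 and 48 h post-infection. 10 mice per dose, top dose 10 mg/kg with 2-fold dilutions down to 0.039 mg/kg. 7-day survival; ED50 by Reed-Muench.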

[3] = target: Beta-1,3-glucan synthase (Candida albicans) (UniProt O13428); assay: In vitro inhibition of glucan synthase obtained from Candida albicans at a concentration of 10 ug/mL.
Outline: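 Purified, solubilized β-(1,3)-D-glucan synthase prepared from C. albicans. Percent inhibition measured at 10 µg/mL compound, single determination.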

Chain of Beta-1,3-glucan synthase (Candida albicans) (O13428 as listed by the source): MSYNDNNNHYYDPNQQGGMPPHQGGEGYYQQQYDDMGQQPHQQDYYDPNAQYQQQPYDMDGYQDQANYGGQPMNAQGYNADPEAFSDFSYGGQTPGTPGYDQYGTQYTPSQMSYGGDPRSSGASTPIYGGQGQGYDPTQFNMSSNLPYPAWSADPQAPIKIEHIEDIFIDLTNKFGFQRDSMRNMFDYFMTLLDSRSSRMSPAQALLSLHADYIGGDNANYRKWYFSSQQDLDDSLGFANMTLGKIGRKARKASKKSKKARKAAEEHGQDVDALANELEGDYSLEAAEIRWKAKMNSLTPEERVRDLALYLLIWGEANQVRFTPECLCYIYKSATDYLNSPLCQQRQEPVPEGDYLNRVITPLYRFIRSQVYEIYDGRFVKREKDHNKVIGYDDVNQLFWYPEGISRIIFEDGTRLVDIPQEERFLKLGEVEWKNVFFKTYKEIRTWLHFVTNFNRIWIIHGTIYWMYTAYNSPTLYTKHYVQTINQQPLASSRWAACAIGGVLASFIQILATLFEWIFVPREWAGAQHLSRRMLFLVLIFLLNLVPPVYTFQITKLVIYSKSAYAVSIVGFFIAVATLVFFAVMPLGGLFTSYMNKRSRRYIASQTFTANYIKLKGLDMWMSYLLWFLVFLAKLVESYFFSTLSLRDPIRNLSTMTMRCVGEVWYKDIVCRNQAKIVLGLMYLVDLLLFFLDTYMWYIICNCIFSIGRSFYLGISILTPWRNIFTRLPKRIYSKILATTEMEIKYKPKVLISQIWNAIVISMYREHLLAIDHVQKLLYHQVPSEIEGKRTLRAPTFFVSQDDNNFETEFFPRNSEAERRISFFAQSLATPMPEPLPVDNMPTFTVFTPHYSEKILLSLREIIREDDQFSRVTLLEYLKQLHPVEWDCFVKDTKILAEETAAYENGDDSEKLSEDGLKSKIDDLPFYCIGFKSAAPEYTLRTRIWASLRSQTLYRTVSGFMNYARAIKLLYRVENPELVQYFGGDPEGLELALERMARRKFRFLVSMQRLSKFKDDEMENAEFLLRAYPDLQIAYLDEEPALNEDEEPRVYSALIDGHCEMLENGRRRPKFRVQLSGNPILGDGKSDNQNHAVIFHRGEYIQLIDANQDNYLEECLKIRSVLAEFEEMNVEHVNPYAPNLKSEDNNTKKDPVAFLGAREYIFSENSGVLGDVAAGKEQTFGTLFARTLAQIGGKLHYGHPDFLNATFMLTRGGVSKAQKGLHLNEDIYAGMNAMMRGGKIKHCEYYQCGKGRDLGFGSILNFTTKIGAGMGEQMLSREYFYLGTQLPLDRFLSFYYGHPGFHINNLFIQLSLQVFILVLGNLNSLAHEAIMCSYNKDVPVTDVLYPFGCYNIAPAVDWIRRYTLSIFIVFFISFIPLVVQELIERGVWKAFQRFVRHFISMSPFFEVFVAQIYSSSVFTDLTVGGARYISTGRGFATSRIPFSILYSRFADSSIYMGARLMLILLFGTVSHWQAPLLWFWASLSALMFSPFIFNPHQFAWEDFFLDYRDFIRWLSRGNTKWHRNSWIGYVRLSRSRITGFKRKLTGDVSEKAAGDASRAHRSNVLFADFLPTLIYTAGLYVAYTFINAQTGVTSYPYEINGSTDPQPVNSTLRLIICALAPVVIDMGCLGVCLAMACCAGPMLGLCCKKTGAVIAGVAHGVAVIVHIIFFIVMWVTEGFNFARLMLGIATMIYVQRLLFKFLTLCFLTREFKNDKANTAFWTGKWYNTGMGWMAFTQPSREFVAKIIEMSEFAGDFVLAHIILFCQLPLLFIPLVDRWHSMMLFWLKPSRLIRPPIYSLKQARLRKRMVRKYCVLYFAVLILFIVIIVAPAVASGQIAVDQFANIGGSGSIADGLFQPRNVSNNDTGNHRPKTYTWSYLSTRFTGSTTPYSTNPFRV

Structure (SMILES)	MIC (Candida albicans [1])	ED50 (Candida albicans [2])	inhibition [3]
C[C@@H](O)[C@@H]1NC(=O)[C@H]([C@H](O)[C@@H](O)c2ccc(O)cc2)NC(=O)[C@@H]2C[C@@H](O)CN2C(=O)[C@H]([C@@H](C)O)NC(=O)[C@@H](NC(=O)c2ccc(-c3ccc(OCC4CCCC4)cc3)cc2)C[C@@H](O)[C@@H](O)NC(=O)[C@@H]2[C@@H](O)[C@@H](C)CN2C1=O (X22-[Orn(4R-OH,5R-OH)]T[Hyp][hTyr(3S-OH,4S-OH)]T[Pro(3S-OH,4S-Me)]; lactam 1-C)	0.039 µg/mL (≈ 0.0362 µM)	1.2 mg/kg	
CCCCCOCCOc1ccc(C(=O)N[C@H]2C[C@@H](O)[C@@H](O)NC(=O)[C@@H]3[C@@H](O)[C@@H](C)CN3C(=O)[C@H]([C@@H](C)O)NC(=O)[C@H]([C@H](O)[C@@H](O)c3ccc(O)cc3)NC(=O)[C@@H]3C[C@@H](O)CN3C(=O)[C@H]([C@@H](C)O)NC2=O)cc1 (X29-[Orn(4R-OH,5R-OH)]T[Hyp][hTyr(3S-OH,4S-OH)]T[Pro(3S-OH,4S-Me)]; lactam 1-C)	> 20 µg/mL		17.1%
CCCCOc1ccc(Oc2ccc(C(=O)N[C@H]3C[C@@H](O)[C@@H](O)NC(=O)[C@@H]4[C@@H](O)[C@@H](C)CN4C(=O)[C@H]([C@@H](C)O)NC(=O)[C@H]([C@H](O)[C@@H](O)c4ccc(O)cc4)NC(=O)[C@@H]4C[C@@H](O)CN4C(=O)[C@H]([C@@H](C)O)NC3=O)cc2)cc1 (X28-[Orn(4R-OH,5R-OH)]T[Hyp][hTyr(3S-OH,4S-OH)]T[Pro(3S-OH,4S-Me)]; lactam 1-C)	> 20 µg/mL		66.7%
C[C@@H](O)[C@@H]1NC(=O)[C@H]([C@H](O)[C@@H](O)c2ccc(O)cc2)NC(=O)[C@@H]2C[C@@H](O)CN2C(=O)[C@H]([C@@H](C)O)NC(=O)[C@@H](NC(=O)CCCCCOc2ccc(-c3ccccc3)cc2)C[C@@H](O)[C@@H](O)NC(=O)[C@@H]2[C@@H](O)[C@@H](C)CN2C1=O (X23-[Orn(4R-OH,5R-OH)]T[Hyp][hTyr(3S-OH,4S-OH)]T[Pro(3S-OH,4S-Me)]; lactam 1-C)	1.25 µg/mL (≈ 1.17 µM)		69.1%
CCCCCCCCCCCCC(Oc1ccc(-c2ccccc2)cc1)C(=O)N[C@H]1C[C@@H](O)[C@@H](O)NC(=O)[C@@H]2[C@@H](O)[C@@H](C)CN2C(=O)[C@H]([C@@H](C)O)NC(=O)[C@H]([C@H](O)[C@@H](O)c2ccc(O)cc2)NC(=O)[C@@H]2C[C@@H](O)CN2C(=O)[C@H]([C@@H](C)O)NC1=O (stereo partly drawn) (X25-[Orn(4R-OH,5R-OH)]T[Hyp][hTyr(3S-OH,4S-OH)]T[Pro(3S-OH,4S-Me)]; lactam 1-C)	0.312 µg/mL (≈ 0.265 µM)		83%
CCCCOc1ccc(-c2ccc(C(=O)N[C@H]3C[C@@H](O)[C@@H](O)NC(=O)[C@@H]4[C@@H](O)[C@@H](C)CN4C(=O)[C@H]([C@@H](C)O)NC(=O)[C@H]([C@H](O)[C@@H](O)c4ccc(O)cc4)NC(=O)[C@@H]4C[C@@H](O)CN4C(=O)[C@H]([C@@H](C)O)NC3=O)cc2)cc1 (X21-[Orn(4R-OH,5R-OH)]T[Hyp][hTyr(3S-OH,4S-OH)]T[Pro(3S-OH,4S-Me)]; lactam 1-C)	0.078 µg/mL (≈ 0.0743 µM)	0.8 mg/kg	71.4%
CCC(CC)COc1ccc(-c2ccc(C(=O)N[C@H]3C[C@@H](O)[C@@H](O)NC(=O)[C@@H]4[C@@H](O)[C@@H](C)CN4C(=O)[C@H]([C@@H](C)O)NC(=O)[C@H]([C@H](O)[C@@H](O)c4ccc(O)cc4)NC(=O)[C@@H]4C[C@@H](O)CN4C(=O)[C@H]([C@@H](C)O)NC3=O)cc2)cc1 (X11-[Orn(4R-OH,5R-OH)]T[Hyp][hTyr(3S-OH,4S-OH)]T[Pro(3S-OH,4S-Me)]; lactam 1-C)	0.039 µg/mL (≈ 0.0362 µM)	4.6 mg/kg	
CCCCCCCCOCCOc1ccc(C(=O)N[C@H]2C[C@@H](O)[C@@H](O)NC(=O)[C@@H]3[C@@H](O)[C@@H](C)CN3C(=O)[C@H]([C@@H](C)O)NC(=O)[C@H]([C@H](O)[C@@H](O)c3ccc(O)cc3)NC(=O)[C@@H]3C[C@@H](O)CN3C(=O)[C@H]([C@@H](C)O)NC2=O)cc1 (X19-[Orn(4R-OH,5R-OH)]T[Hyp][hTyr(3S-OH,4S-OH)]T[Pro(3S-OH,4S-Me)]; lactam 1-C)	2.5 µg/mL (≈ 2.33 µM)	4.4 mg/kg	54.8%
CCCCc1ccc(COc2ccc(C(=O)N[C@H]3C[C@@H](O)[C@@H](O)NC(=O)[C@@H]4[C@@H](O)[C@@H](C)CN4C(=O)[C@H]([C@@H](C)O)NC(=O)[C@H]([C@H](O)[C@@H](O)c4ccc(O)cc4)NC(=O)[C@@H]4C[C@@H](O)CN4C(=O)[C@H]([C@@H](C)O)NC3=O)cc2)cc1 (X10-[Orn(4R-OH,5R-OH)]T[Hyp][hTyr(3S-OH,4S-OH)]T[Pro(3S-OH,4S-Me)]; lactam 1-C)	0.156 µg/mL (≈ 0.147 µM)	6.7 mg/kg	68.9%
CCCCC(Oc1ccc(-c2ccccc2)cc1)C(=O)N[C@H]1C[C@@H](O)[C@@H](O)NC(=O)[C@@H]2[C@@H](O)[C@@H](C)CN2C(=O)[C@H]([C@@H](C)O)NC(=O)[C@H]([C@H](O)[C@@H](O)c2ccc(O)cc2)NC(=O)[C@@H]2C[C@@H](O)CN2C(=O)[C@H]([C@@H](C)O)NC1=O (stereo partly drawn) (X24-[Orn(4R-OH,5R-OH)]T[Hyp][hTyr(3S-OH,4S-OH)]T[Pro(3S-OH,4S-Me)]; lactam 1-C)	80 µg/mL (≈ 75.2 µM)		55.1%
CCCCCCOc1cc2ccccc2cc1C(=O)N[C@H]1C[C@@H](O)[C@@H](O)NC(=O)[C@@H]2[C@@H](O)[C@@H](C)CN2C(=O)[C@H]([C@@H](C)O)NC(=O)[C@H]([C@H](O)[C@@H](O)c2ccc(O)cc2)NC(=O)[C@@H]2C[C@@H](O)CN2C(=O)[C@H]([C@@H](C)O)NC1=O (X30-[Orn(4R-OH,5R-OH)]T[Hyp][hTyr(3S-OH,4S-OH)]T[Pro(3S-OH,4S-Me)]; lactam 1-C)	20 µg/mL (≈ 19 µM)		19.4%
CCCCCCCCCCOc1cc2ccccc2cc1C(=O)N[C@H]1C[C@@H](O)[C@@H](O)NC(=O)[C@@H]2[C@@H](O)[C@@H](C)CN2C(=O)[C@H]([C@@H](C)O)NC(=O)[C@H]([C@H](O)[C@@H](O)c2ccc(O)cc2)NC(=O)[C@@H]2C[C@@H](O)CN2C(=O)[C@H]([C@@H](C)O)NC1=O (X27-[Orn(4R-OH,5R-OH)]T[Hyp][hTyr(3S-OH,4S-OH)]T[Pro(3S-OH,4S-Me)]; lactam 1-C)	20 µg/mL (≈ 18 µM)		40.6%
C[C@@H](O)[C@@H]1NC(=O)[C@H]([C@H](O)[C@@H](O)c2ccc(O)cc2)NC(=O)[C@@H]2C[C@@H](O)CN2C(=O)[C@H]([C@@H](C)O)NC(=O)[C@@H](NC(=O)c2ccc(C#Cc3ccc(-c4ccccc4)cc3)cc2)C[C@@H](O)[C@@H](O)NC(=O)[C@@H]2[C@@H](O)[C@@H](C)CN2C1=O (X18-[Orn(4R-OH,5R-OH)]T[Hyp][hTyr(3S-OH,4S-OH)]T[Pro(3S-OH,4S-Me)]; lactam 1-C)	0.078 µg/mL (≈ 0.0723 µM)	1.7 mg/kg	78.2%
CCCCOc1ccc(Cc2ccc(C(=O)N[C@H]3C[C@@H](O)[C@@H](O)NC(=O)[C@@H]4[C@@H](O)[C@@H](C)CN4C(=O)[C@H]([C@@H](C)O)NC(=O)[C@H]([C@H](O)[C@@H](O)c4ccc(O)cc4)NC(=O)[C@@H]4C[C@@H](O)CN4C(=O)[C@H]([C@@H](C)O)NC3=O)cc2)cc1 (X26-[Orn(4R-OH,5R-OH)]T[Hyp][hTyr(3S-OH,4S-OH)]T[Pro(3S-OH,4S-Me)]; lactam 1-C)	> 20 µg/mL		43.4%
CCCCCCCCCCOCCOc1ccc(C(=O)N[C@H]2C[C@@H](O)[C@@H](O)NC(=O)[C@@H]3[C@@H](O)[C@@H](C)CN3C(=O)[C@H]([C@@H](C)O)NC(=O)[C@H]([C@H](O)[C@@H](O)c3ccc(O)cc3)NC(=O)[C@@H]3C[C@@H](O)CN3C(=O)[C@H]([C@@H](C)O)NC2=O)cc1 (X12-[Orn(4R-OH,5R-OH)]T[Hyp][hTyr(3S-OH,4S-OH)]T[Pro(3S-OH,4S-Me)]; lactam 1-C)	0.625 µg/mL (≈ 0.567 µM)	9.5 mg/kg	71.4%
CCCCCCOc1ccc2cc(C(=O)N[C@H]3C[C@@H](O)[C@@H](O)NC(=O)[C@@H]4[C@@H](O)[C@@H](C)CN4C(=O)[C@H]([C@@H](C)O)NC(=O)[C@H]([C@H](O)[C@@H](O)c4ccc(O)cc4)NC(=O)[C@@H]4C[C@@H](O)CN4C(=O)[C@H]([C@@H](C)O)NC3=O)ccc2c1 (X15-[Orn(4R-OH,5R-OH)]T[Hyp][hTyr(3S-OH,4S-OH)]T[Pro(3S-OH,4S-Me)]; lactam 1-C)	0.039 µg/mL (≈ 0.0371 µM)	2.8 mg/kg	77.7%
C[C@@H](O)[C@@H]1NC(=O)[C@H]([C@H](O)[C@@H](O)c2ccc(O)cc2)NC(=O)[C@@H]2C[C@@H](O)CN2C(=O)[C@H]([C@@H](C)O)NC(=O)[C@@H](NC(=O)CCCCCCCCCCOc2ccc(-c3ccccc3)cc2)C[C@@H](O)[C@@H](O)NC(=O)[C@@H]2[C@@H](O)[C@@H](C)CN2C1=O (X13-[Orn(4R-OH,5R-OH)]T[Hyp][hTyr(3S-OH,4S-OH)]T[Pro(3S-OH,4S-Me)]; lactam 1-C)	0.02 µg/mL (≈ 0.0176 µM)	7.4 mg/kg	80.2%

— ChEMBL document CHEMBL1128519, “Semisynthetic chemical modification of the antifungal lipopeptide echinocandin B (ECB): structure-activity studies of the lipophilic and geometric parameters of polyarylated acyl analogs of ECB” (J Med Chem, 1995)
